In ChEMBL document CHEMBL3616436, “Synthesis, cytotoxicity and antimicrobial activity of thiourea derivatives incorporating 3-(trifluoromethyl)phenyl moiety” (Eur J Med Chem, 2015):
Converted amounts (≈) assume the structure as drawn. The source made the active and inactive calls. No cut-off for these calls is given here.

Columns and labels:
[1] = system: Staphylococcus epidermidis; assay: Inhibition of biofilm formation in Staphylococcus epidermidis 76/04 at 8 ug/ml after 24 hrs using MTT staining by spectrophotometer analysis; assay type: functional; details: 76/04, 24 h
Procedure, shortened: (§1)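 Methicillin-resistant hospital isolates or ATCC strains of S. epidermidis were grown overnight in tryptone soy broth with 0.5% glucose. Inoculum of 10^7 CFU/mL was mixed 1:1 with compound in TSB-glucose and incubated 24 h at 37 °C. Non-adherent cells were washed off with PBS, and wells were stained with MTT (0.5% in PBS) for 2 h at 37 °C. Stain was solubilized in DMSO/glycine buffer and read at A554. Inhibition is relative to drug-free control; quadruplicates.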

CCRF-SB = assay: Cytotoxicity against human CCRF-SB cells after 96 hrs by MTT assay; assay type: functional
Procedure, shortened: (§2)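 Leukaemia/lymphoma lines seeded at 1×10^5 cells/ml in RPMI-1640 with 10% FCS and penicillin/streptomycin; incubated with serial dilutions at 37°C, 5% CO2; viability by MTT after 96 h; value is concentration reducing proliferation by 50%, with untreated controls undergoing at least three rounds of multiplication.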

[2] = biological target: T1, Topoisomerase IV (Staphylococcus aureus) (UniProt P0C1U9+P0C1S7); assay: Inhibition of decatenation activity of DNA topoisomerase 4 in Staphylococcus aureus ATCC 6538 using kDNA as substrate at 1 to 4 ug/ml […] using ethidium bromide staining by agarose gel electrophoresis; assay type: protein-complex assay
[3] = system: Staphylococcus epidermidis; assay: Inhibition of biofilm formation in Staphylococcus epidermidis 151/04 at 8 ug/ml after 24 hrs using MTT staining by spectrophotometer analysis; assay type: functional; details: 151/04, 24 h
[4] = biological target: T2, DNA topoisomerase 4 (Staphylococcus epidermidis) (UniProt Q5HPI6+Q5HPI5); assay: Inhibition of decatenation activity of DNA topoisomerase 4 in hospital methicillin-resistant Staphylococcus epidermidis 151/04 using kDNA as substrate at 1 to 4 ug/ml after 1 hr using ethidium bromide staining by agarose gel electrophoresis; assay type: protein assay
T2 sequence (Q5HPI5 whole entry, looked up): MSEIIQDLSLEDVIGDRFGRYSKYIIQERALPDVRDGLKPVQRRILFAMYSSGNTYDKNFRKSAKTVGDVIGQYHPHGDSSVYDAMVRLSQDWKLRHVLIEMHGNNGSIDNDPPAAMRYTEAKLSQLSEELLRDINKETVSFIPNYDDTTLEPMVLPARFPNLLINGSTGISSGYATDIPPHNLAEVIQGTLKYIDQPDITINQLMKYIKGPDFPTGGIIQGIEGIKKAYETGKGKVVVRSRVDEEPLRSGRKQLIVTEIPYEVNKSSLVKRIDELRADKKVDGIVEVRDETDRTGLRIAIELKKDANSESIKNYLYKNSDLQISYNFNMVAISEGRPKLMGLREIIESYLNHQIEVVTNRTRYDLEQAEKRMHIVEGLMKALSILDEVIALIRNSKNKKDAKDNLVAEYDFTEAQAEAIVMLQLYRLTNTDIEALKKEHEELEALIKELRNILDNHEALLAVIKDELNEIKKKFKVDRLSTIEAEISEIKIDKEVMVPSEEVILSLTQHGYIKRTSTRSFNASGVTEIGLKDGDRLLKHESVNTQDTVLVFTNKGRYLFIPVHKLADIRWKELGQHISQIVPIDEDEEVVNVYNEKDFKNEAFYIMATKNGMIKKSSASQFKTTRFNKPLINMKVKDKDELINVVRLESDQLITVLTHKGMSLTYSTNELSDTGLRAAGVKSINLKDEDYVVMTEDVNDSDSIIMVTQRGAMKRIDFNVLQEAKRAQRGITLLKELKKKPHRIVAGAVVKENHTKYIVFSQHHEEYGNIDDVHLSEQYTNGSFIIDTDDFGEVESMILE
T2 sequence (Q5HPI6 whole entry, looked up): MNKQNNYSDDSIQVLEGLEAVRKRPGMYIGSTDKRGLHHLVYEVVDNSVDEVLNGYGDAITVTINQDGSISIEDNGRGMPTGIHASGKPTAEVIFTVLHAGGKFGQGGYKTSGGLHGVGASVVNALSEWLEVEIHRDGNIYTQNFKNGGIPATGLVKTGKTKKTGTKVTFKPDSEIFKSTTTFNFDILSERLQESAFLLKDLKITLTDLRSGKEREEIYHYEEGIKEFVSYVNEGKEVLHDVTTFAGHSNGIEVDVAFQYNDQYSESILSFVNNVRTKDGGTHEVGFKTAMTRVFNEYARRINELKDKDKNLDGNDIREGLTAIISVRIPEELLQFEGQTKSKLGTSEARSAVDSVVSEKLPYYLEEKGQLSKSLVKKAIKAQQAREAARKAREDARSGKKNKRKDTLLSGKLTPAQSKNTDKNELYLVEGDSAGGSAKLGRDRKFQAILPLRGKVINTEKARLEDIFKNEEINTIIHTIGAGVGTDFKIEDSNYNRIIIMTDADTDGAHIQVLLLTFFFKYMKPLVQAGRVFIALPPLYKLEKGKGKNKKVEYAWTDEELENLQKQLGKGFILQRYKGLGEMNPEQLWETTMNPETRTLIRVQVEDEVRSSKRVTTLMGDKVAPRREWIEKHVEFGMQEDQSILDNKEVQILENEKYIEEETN

[5] = system: Staphylococcus epidermidis; assay: Inhibition of biofilm formation in Staphylococcus epidermidis 31/04 at 8 ug/ml after 24 hrs using MTT staining by spectrophotometer analysis; assay type: functional; details: 31/04, 24 h; procedure, shortened: as §1
[6] = system: Staphylococcus epidermidis; assay: Inhibition of biofilm formation in Staphylococcus epidermidis 24/04 at 8 ug/ml after 24 hrs using MTT staining by spectrophotometer analysis; assay type: functional; details: 24/04, 24 h
[7] = system: Staphylococcus epidermidis; assay: Inhibition of biofilm formation in Staphylococcus epidermidis 23/04 at 8 ug/ml after 24 hrs using MTT staining by spectrophotometer analysis; assay type: functional; details: 23/04, 24 h
[8] = system: Staphylococcus epidermidis; assay: Inhibition of biofilm formation in Staphylococcus epidermidis ATCC 12228 after 24 hrs using MTT staining by spectrophotometer analysis; assay type: functional, organism-based; details: ATCC 12228, 24 h
Procedure, shortened: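 Biofilm was grown for 24 h at 37 °C in TSB with 0.5% glucose from 10^7 CFU/mL inoculum, mixed 1:1 with compound. Final concentrations were 0.125–4 or 0.25–8 µg/ml. Wells were PBS-washed and MTT-stained for 2 h at 37 °C, solubilized in DMSO/glycine buffer and read at 554 nm. IC50 (50% inhibition of biofilm formation) was taken from the dose-response curve; quadruplicates.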

CCRF-CEM = assay: Cytotoxicity against human CCRF-CEM cells after 96 hrs by MTT assay; assay type: functional; procedure, shortened: as §2
[9] = system: Staphylococcus epidermidis; assay: Inhibition of biofilm formation in Staphylococcus epidermidis 62/04 at 8 ug/ml after 24 hrs using MTT staining by spectrophotometer analysis; assay type: functional; details: 62/04, 24 h; procedure, shortened: as §1
[10] = system: Staphylococcus epidermidis; assay: Inhibition of biofilm formation in Staphylococcus epidermidis […]/[…] at 8 ug/ml after 24 hrs using MTT staining by spectrophotometer analysis; assay type: functional; details: 16/04, 24 h
[11] = system: Staphylococcus epidermidis; assay: Inhibition of biofilm formation in Staphylococcus epidermidis 31/04 after 24 hrs using MTT staining by spectrophotometer analysis; assay type: functional, organism-based; details: 31/04, 24 h
[12] = system: Staphylococcus epidermidis; assay: Inhibition of biofilm formation in Staphylococcus epidermidis 63/04 at 8 ug/ml after 24 hrs using MTT staining by spectrophotometer analysis; assay type: functional; details: 63/04, 24 h; procedure, shortened: as §1
[13] = biological target: T1, Topoisomerase IV (Staphylococcus aureus); assay: Inhibition of decatenation activity of DNA topoisomerase 4 in hospital methicillin-resistant Staphylococcus aureus 522/11 using kDNA as substrate at 32 ug/ml after 1 hr using ethidium bromide staining by agarose gel electrophoresis; assay type: protein-complex assay
[14] = biological target: T1, Topoisomerase IV (Staphylococcus aureus); assay: Inhibition of decatenation activity of DNA topoisomerase 4 in hospital methicillin-resistant Staphylococcus aureus 54/05 using kDNA as substrate at 32 ug/ml after 1 hr using ethidium bromide staining by agarose gel electrophoresis; assay type: protein-complex assay
[15] = biological target: T1, Topoisomerase IV (Staphylococcus aureus); assay: Inhibition of decatenation activity of DNA topoisomerase 4 in Staphylococcus aureus ATCC 25923 using kDNA as substrate at 32 ug/ml after 1 hr using ethidium bromide staining by agarose gel electrophoresis; assay type: protein-complex assay
Procedure, shortened: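 Kit-supplied S. aureus topoisomerase IV, 1 U, with 200 ng kDNA in the supplied assay buffer. Reactions ran 30 min at 37 °C with compound at 1, 4 or 32 µg/ml. They were stopped with STEB and extracted with chloroform/isoamyl alcohol (24:1). Products were run on 1% agarose in TAE for 1 h at 120 V and visualised with ethidium bromide under UV. Controls were no-enzyme, no-compound and ±DMSO.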

[16] = biological target: T2, DNA topoisomerase 4 (Staphylococcus epidermidis); assay: Inhibition of decatenation activity of DNA topoisomerase 4 in hospital methicillin-resistant Staphylococcus epidermidis 31/04 using kDNA as substrate at 1 to 4 ug/ml after 1 hr using ethidium bromide staining by agarose gel electrophoresis; assay type: protein assay
[17] = biological target: T1, Topoisomerase IV (Staphylococcus aureus); assay: Inhibition of decatenation activity of DNA topoisomerase 4 in hospital methicillin-resistant Staphylococcus aureus 57/05 using kDNA as substrate at 32 ug/ml after 1 hr using ethidium bromide staining by agarose gel electrophoresis; assay type: protein-complex assay
WIL2-NS = assay: Cytotoxicity against human WIL2-NS cells after 96 hrs by MTT assay; assay type: functional; procedure, shortened: as §2
[18] = biological target: T1, Topoisomerase IV (Staphylococcus aureus); assay: Inhibition of decatenation activity of DNA topoisomerase 4 in hospital methicillin-resistant Staphylococcus aureus 80/05 using kDNA as substrate at 32 ug/ml after 1 hr using ethidium bromide staining by agarose gel electrophoresis; assay type: protein-complex assay
[19] = biological target: T1, Topoisomerase IV (Staphylococcus aureus); assay: Inhibition of decatenation activity of DNA topoisomerase 4 in hospital methicillin-resistant Staphylococcus aureus 522/11 using kDNA as substrate at 1 to 4 ug/ml after 1 hr using ethidium bromide staining by agarose gel electrophoresis; assay type: protein-complex assay
[20] = biological target: T2, DNA topoisomerase 4 (Staphylococcus epidermidis); assay: Inhibition of decatenation activity of DNA topoisomerase 4 in Staphylococcus epidermidis ATCC 35984 using kDNA as substrate at 1 to 4 ug/ml after 1 hr using ethidium bromide staining by agarose gel electrophoresis; assay type: protein assay
[21] = Cytotoxicity against human HaCaT cells assessed as cell viability at 16 uM after 24 hrs by MTT assay relative to control; assay type: cell-based; details: read-out: Activity
Procedure, shortened: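 HaCaT keratinocytes, 2.5x10^4 cells/well, in DMEM with 2% FBS, exposed 24 h to 16 µM compound, then 2 h with 0.5 mg/ml MTT; formazan dissolved in 0.04 M HCl/isopropanol, A570; viability as % of untreated control absorbance; three independent experiments in triplicate.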

[22] = system: Staphylococcus epidermidis; assay: Inhibition of biofilm formation in Staphylococcus epidermidis 151/04 after 24 hrs using MTT staining by spectrophotometer analysis; assay type: functional, organism-based; details: 151/04, 24 h

| SMILES | inhibition at 8 µg/mL [1] | CC50 (CCRF-SB) | inhibition [2] | inhibition at 8 µg/mL [3] | inhibition [4] | inhibition at 8 µg/mL [5] | inhibition at 8 µg/mL [6] | inhibition at 8 µg/mL [7] | IC50 [8] | CC50 (CCRF-CEM) | IC50 [11] | inhibition [13] | inhibition [14] | inhibition [15] | inhibition [16] | inhibition [17] | CC50 (WIL2-NS) | inhibition [18] | inhibition [19] | inhibition [20] | also measured |
| --- | --- | --- | --- | --- | --- | --- | --- | --- | --- | --- | --- | --- | --- | --- | --- | --- | --- | --- | --- | --- | --- |
| Fc1ccc(NC(=S)Nc2cccc(C(F)(F)F)c2)cc1Cl | 40% | 9.5 µM | Active | 40% | Active | 40% | 40% | 40% | 1.62 µg/mL (≈ 4.65 µM) | 7 µM | 1.18 µg/mL (≈ 3.38 µM) | Active | Active | Active | Active | Active | 9 µM | Active | Active | Active | inhibition at 8 µg/mL [9]: 40%; inhibition at 8 µg/mL [10]: 40%; inhibition at 8 µg/mL [12]: 40%; viability at 24 h, 16 µM [21]: 89.8% |
| FC(F)(F)c1cccc(NC(S)=Nc2ccc(Cl)c(Cl)c2)c1 |  | 8.8 µM |  |  |  |  |  |  |  | 8 µM |  |  |  |  |  |  | 8 µM |  |  |  |  |
| FC(F)(F)c1cccc(NC(=S)Nc2ccc(Cl)cc2)c1 |  | 11 µM |  |  |  |  |  |  |  | 12 µM |  |  |  |  |  |  | 13 µM |  |  |  |  |
| FC(F)(F)c1cccc(NC(=S)Nc2cccc(Br)c2)c1 | 70% | 9 µM | Active | 70% | Active | 70% | 70% | 70% | 2.8 µg/mL (≈ 7.46 µM) | 9.3 µM | 3.76 µg/mL (≈ 10 µM) | Active | Active | Active | Active | Active | 9.9 µM | Active | Active | Active | inhibition at 8 µg/mL [9]: 80%; inhibition at 8 µg/mL [10]: 70%; inhibition at 8 µg/mL [12]: 70%; IC50 [22]: 2.34 µg/mL (≈ 6.24 µM); viability at 24 h, 16 µM [21]: 91% |
| O=C(O)c1cn(C2CC2)c2cc(N3CCNCC3)c(F)cc2c1=O [CIPROFLOXACIN] |  |  | Active |  | Active |  |  |  | 7 µg/mL (≈ 21.1 µM) |  | 22.1 µg/mL (≈ 66.8 µM) | Active | Active | Active | Active | Active |  | Active | Active | Active | IC50 [22]: 13.1 µg/mL (≈ 39.5 µM) |
